Source: ChEMBL document CHEMBL4152257, “Discovery of novel β-carboline/acylhydrazone hybrids as potent antitumor agents and overcome drug resistance” (Eur J Med Chem, 2018)
Activity calls are given as the source filed them. No cut-off for these calls is given here.

Experiments:
MDA-MB-231 = test: Antiproliferative activity against human MDA-MB-231 cells at 1 uM after 48 to 72 hrs by MTT assay relative to control; format: functional
How it was run: (§1)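 Single-concentration screen in the MTT proliferation assay: log-phase cells seeded and allowed to adhere, exposed to compound at 1 µM for 48 h or 72 h, MTT added for 2-3 h, formazan dissolved in DMSO; percent inhibition versus control.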

Raji [1] = test: Antiproliferative activity against human Raji cells at 1 uM after 48 to 72 hrs by MTT assay relative to control; format: functional; how it was run: as §1
MCF7 [2] = test: Antiproliferative activity against human MCF7 cells after 48 to 72 hrs by MTT assay; format: functional, cell-based
How it was run: (§2)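 Cells in log phase seeded and allowed to adhere, then exposed to graded compound concentrations for 48 h or 72 h; MTT added for a further 2-3 h, formazan dissolved in DMSO. IC50 taken from dose-response curves; mean ± SD of at least three independent experiments.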

Raji [3] = test: Antiproliferative activity against human Raji cells after 48 to 72 hrs by MTT assay; format: functional, cell-based; how it was run: as §2
[4] = Resistance index, ratio of IC50 for human A549/TR cells to IC50 for human A549 cells; format: functional
A2780S = test: Antiproliferative activity against human A2780S cells after 48 to 72 hrs by MTT assay; format: functional, cell-based; how it was run: as §2
A2780/Taxol = test: Antiproliferative activity against human A2780T cells after 48 to 72 hrs by MTT assay; format: functional, cell-based; how it was run: as §2
NCI/ADR-RES [5] = test: Antiproliferative activity against human MCF7/ADR cells after 48 to 72 hrs by MTT assay; format: functional, cell-based; how it was run: as §2
HUVEC = test: Antiproliferative activity against HUVEC after 48 to 72 hrs by MTT assay; format: cell-based; settings: Homo sapiens; how it was run: as §2
[6] = Selectivity ratio of IC50 for HUVEC to IC50 for human A549/TR cells; format: toxicity; settings: HUVEC versus A549/TR cells
MCF7 [7] = test: Cell cycle arrest in human MCF7 cells assessed as accumulation at G0/G1 phase at 30 uM after 18 hrs by propidium iodide staining based flow cytometry (reference value: 45.22%); format: functional
MCF7 [8] = test: Cell cycle arrest in human MCF7 cells assessed as accumulation at S phase at 30 uM after 18 hrs by propidium iodide staining based flow cytometry (reference value: 44.80%); format: functional
MCF7 [9] = test: Cell cycle arrest in human MCF7 cells assessed as accumulation at G2/M phase at 30 uM after 18 hrs by propidium iodide staining based flow cytometry (reference value: 9.98%); format: functional
MCF7 [10] = test: Cell cycle arrest in human MCF7 cells assessed as accumulation at sub-G1 phase after 18 hrs by propidium iodide staining based flow cytometry; format: functional
MCF7 [11] = test: Induction of apoptosis in human MCF7 cells assessed as viable cells at 3 uM after 48 hrs by annexin V-FITC/PI dual staining based flow cytometry (reference value: 77.8%); format: functional; settings: MCF7, 48 h, read-out: Activity
MCF7 [12] = test: Induction of apoptosis in human MCF7 cells assessed as necrotic cells at 3 uM after 48 hrs by annexin V-FITC/PI dual staining based flow cytometry (reference value: 0.16%); format: functional
MCF7 [13] = test: Induction of apoptosis in human MCF7 cells assessed as early apoptotic cells at 10 uM after 48 hrs by annexin V-FITC/PI dual staining based flow cytometry (reference value: 11%); format: functional
MCF7 [14] = test: Induction of apoptosis in human MCF7 cells assessed as necrotic cells at 10 uM after 48 hrs by annexin V-FITC/PI dual staining based flow cytometry (reference value: 0.16%); format: functional
MCF7 [15] = test: Induction of apoptosis in human MCF7 cells assessed as viable cells at 30 uM after 48 hrs by annexin V-FITC/PI dual staining based flow cytometry (reference value: 77.8%); format: functional; settings: MCF7, 48 h, read-out: Activity
MCF7 [16] = test: Induction of apoptosis in human MCF7 cells assessed as early apoptotic cells at 100 uM after 48 hrs by annexin V-FITC/PI dual staining based flow cytometry (reference value: 11%); format: functional
MCF7 [17] = test: Induction of apoptosis in human MCF7 cells assessed as late apoptotic cells at 100 uM after 48 hrs by annexin V-FITC/PI dual staining based flow cytometry (reference value: 11.1%); format: functional
MCF7 [18] = test: Induction of apoptosis in human MCF7 cells assessed as necrotic cells at 100 uM after 48 hrs by annexin V-FITC/PI dual staining based flow cytometry (reference value: 0.16%); format: functional
NCI/ADR-RES [19] = test: Induction of apoptosis in human MCF7/ADR cells assessed as early apoptotic cells at 3 uM after 48 hrs by annexin V-FITC/PI dual staining based flow cytometry (reference value: 2.72%); format: functional
NCI/ADR-RES [20] = test: Induction of apoptosis in human MCF7/ADR cells assessed as viable cells at 10 uM after 48 hrs by annexin V-FITC/PI dual staining based flow cytometry (reference value: 89.8%); format: functional; settings: read-out: Activity
NCI/ADR-RES [21] = test: Induction of apoptosis in human MCF7/ADR cells assessed as early apoptotic cells at 10 uM after 48 hrs by annexin V-FITC/PI dual staining based flow cytometry (reference value: 2.72%); format: functional
NCI/ADR-RES [22] = test: Induction of apoptosis in human MCF7/ADR cells assessed as necrotic cells at 10 uM after 48 hrs by annexin V-FITC/PI dual staining based flow cytometry (reference value: 2.43%); format: functional
NCI/ADR-RES [23] = test: Induction of apoptosis in human MCF7/ADR cells assessed as early apoptotic cells at 30 uM after 48 hrs by annexin V-FITC/PI dual staining based flow cytometry (reference value: 2.72%); format: functional
NCI/ADR-RES [24] = test: Induction of apoptosis in human MCF7/ADR cells assessed as necrotic cells at 30 uM after 48 hrs by annexin V-FITC/PI dual staining based flow cytometry (reference value: 2.43%); format: functional
NCI/ADR-RES [25] = test: Induction of apoptosis in human MCF7/ADR cells assessed as late apoptotic cells at 100 uM after 48 hrs by annexin V-FITC/PI dual staining based flow cytometry (reference value: 5.02%); format: functional
NCI-H460 = test: Antitumor activity against human H460 cells xenografted in athymic nude Balb/C mouse assessed as tumor growth inhibition at 100 mg/kg, po administered 3 times per week measured on day 18 relative to control; format: functional; settings: 432 h, read-out: TGI
How it was run: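 Nude mice (5-6 weeks old, female) implanted sc in right flank with 5 × 10^6 H460 cells in HBSS; at 100 mm3 tumours, randomised 6 per group to vehicle, oral 100 mg/kg three times weekly, or ip 30 mg/kg once weekly. Tumour volume by caliper every 2 days as (π/6) × length × width²; body weight recorded; inhibition from tumour weights versus control.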

Mus musculus [26] = test: Toxicity in athymic nude Balb/C mouse xenografted with human H460 cells assessed as body weight loss at 100 mg/kg, po administered 3 times per week measured every 2 days; format: organism-based; settings: in vivo, 48 h
How it was run: (§3)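 Nude mice, 5-to-6-week-old females, given 5 × 10^6 H460 cells sc in right flank in HBSS; at 100 mm3 tumour volume randomized, 6 per group. Vehicle; oral 100 mg/kg three times weekly; or ip 30 mg/kg once weekly. Toxicity signs and mortality observed daily; body weight measured every 2 days.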

Mus musculus [27] = test: Toxicity in athymic nude Balb/C mouse xenografted with human H460 cells assessed as effect on abnormal behaviour at 100 mg/kg, po administered 3 times per week measured every 2 days; format: organism-based; settings: in vivo, 48 h; how it was run: as §3

Compound: N#Cc1ccc(COc2cccc(/C=N/NC(=O)c3cc4c(cn3)[nH]c3ccccc34)c2)cc1
- inhibition at 1 µM (MDA-MB-231): 29.6%
- inhibition at 1 µM (Raji [1]): 42.7%
- IC50 (MCF7 [2]): 930 to 1020 nM
- IC50 (Raji [3]): 1060 to 1200 nM
- Ratio IC50 [4]: 2.28
- IC50 (A2780S): 3020 nM
- IC50 (A2780/Taxol): 3990 nM
- IC50 (NCI/ADR-RES [5]): 982 nM
- IC50 (HUVEC): 88600 nM
- selectivity ratio [6]: 28.3
- Activity (MCF7 [7]): 38.62%
- Activity (MCF7 [8]): 55.32%
- Activity (MCF7 [9]): 6.06%
- Activity (MCF7 [10]): Active
- viability at 3 µM (MCF7 [11]): 66.8%
- Activity (MCF7 [12]): 0.26%
- Activity (MCF7 [13]): 13.1%
- Activity (MCF7 [14]): 0.3%
- viability at 30 µM (MCF7 [15]): 50.9%
- Activity (MCF7 [16]): 13%
- Activity (MCF7 [17]): 38.9%
- Activity (MCF7 [18]): 0.76%
- Activity (NCI/ADR-RES [19]): 2.44%
- viability at 10 µM (NCI/ADR-RES [20]): 70.1%
- Activity (NCI/ADR-RES [21]): 4.38%
- Activity (NCI/ADR-RES [22]): 6.4%
- Activity (NCI/ADR-RES [23]): 4.85%
- Activity (NCI/ADR-RES [24]): 8.52%
- Activity (NCI/ADR-RES [25]): 30.2%
- inhibition in vivo at 100 mg/kg (NCI-H460): 17.2%
- Activity (Mus musculus [26]): < 5%
- Activity (Mus musculus [27]): Non-Toxic
